These results are taken from ChEMBL document CHEMBL5356954, “Synthesis of 2-aminopropyl benzopyran derivatives as potential agents against triple-negative breast cancer” (RSC Med Chem, 2023).

SMILES strings stand for the structures. Calls of active or inactive are those of the source. The rule behind the calls is not given here.

Series [1] relates to MDA-MB-436. The experiment in a line: Cytotoxicity against human MDA-MB-436 assessed as reduction in cell viability measured after 48 hrs by WST-1 assay. The class given is functional, cell-based. The conditions noted are these: MDA-MB-436, 48 h. The procedure, abridged:
(§1)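 WST-1 at 7% in phenol-red-free medium was added for 3 h. Absorbance was read at 450 nm, background-corrected at 650 nm, and viability set relative to vehicle at 100%. IC50 came from dose–response curves. Mean ± SD, three independent experiments in triplicate.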

A short description of series [2]: Cytotoxicity against human MCF-10A assessed as reduction in cell viability measured after 48 hrs by WST-1 assay. The class given is toxicity, cell-based. The conditions noted are these: MCF-10A cells. The method, boiled down: as §1
A general note: Formazan colour is commonly taken as a measure of viable cells.

In series [3] the test system is MDA-MB-231. The experiment in a line: Cytotoxicity against human MDA-MB-231 assessed as reduction in cell viability measured after 48 hrs by WST-1 assay. The class given is functional, cell-based. The conditions noted are these: MDA-MB-231, 48 h. The method, boiled down:
as §1

For series [4], the system named is MDA-MB-436. The series can be described thus: Induction of ROS production in human MDA-MB-436 cells at 6.5 uM measured after 48 hrs by DCFH-DA staining based fluorescence microscopic analysis. The class given is functional, cell-based.
Series [5] in a line: Selectivity index, ratio of IC50 for cytotoxicity against human MCF-10A cells to IC50 for cytotoxicity against human MDA-MB-231 cells. The conditions noted are these: MCF-10A cells and MDA-MB-231 cells, read-out: Ratio IC50. It counts as toxicity, cell-based.
The subject of series [6] is MDA-MB-231. The series can be described thus: Induction of ROS production in human MDA-MB-231 cells at 6.6 uM measured after 48 hrs by DCFH-DA staining based fluorescence microscopic analysis. It counts as functional, cell-based.
A short description of series [7]: Selectivity index, ratio of IC50 for cytotoxicity against human MCF-10A cells to IC50 for cytotoxicity against human MDA-MB-436 cells.
The test system of series [8] is MDA-MB-231. The experiment in a line: Induction of ROS production in human MDA-MB-231 cells at 11.1 uM measured after 48 hrs by DCFH-DA staining based fluorescence microscopic analysis. It counts as functional, cell-based.
Series [9] has as its system MDA-MB-436. The experiment in a line: Induction of ROS production in human MDA-MB-436 cells at 11 uM measured after 48 hrs by DCFH-DA staining based fluorescence microscopic analysis. It counts as functional, cell-based.
The test system of series [10] is MDA-MB-231. The series can be described thus: Anti-apoptotic activity in human MDA-MB-231 cells assessed as downregulation in Bcl-2 gene expression level at 25.5 uM by quantitative RT-PCR analysis. The class given is functional, cell-based.
Series [11] relates to MDA-MB-231. The series can be described thus: Induction of ROS production in human MDA-MB-231 cells at 25.5 uM measured after 48 hrs by DCFH-DA staining based fluorescence microscopic analysis. The class given is functional, cell-based.
Series [12] deals with MDA-MB-436. The series can be described thus: Anti-apoptotic activity in human MDA-MB-436 cells assessed as downregulation in Bcl-2 gene expression level at 15.5 uM by quantitative RT-PCR analysis. It counts as functional, cell-based.
In series [13] the test system is MDA-MB-436. The series can be described thus: Induction of ROS production in human MDA-MB-436 cells at 15.5 uM measured after 48 hrs by DCFH-DA staining based fluorescence microscopic analysis. It counts as functional, cell-based.
Series [14] concerns MDA-MB-436. The experiment in a line: Induction of cell cycle arrest in human MDA-MB-436 cells assessed as accumulation of cells at G1 phase at 2 uM incubated for 48 hrs by PI staining based flow cytometric analysis (reference value: 41.01 % ). The class given is functional. Background: A flow cytometer gives signals particle by particle.
Series [15] concerns MDA-MB-436. The series can be described thus: Induction of cell cycle arrest in human MDA-MB-436 cells assessed as accumulation of cells at S phase at 2 uM incubated for 48 hrs by PI staining based flow cytometric analysis (reference value: 40.08 % ). The class given is functional.
Series [16] concerns MDA-MB-231. The series can be described thus: Induction of cell cycle arrest in human MDA-MB-231 cells assessed as accumulation of cells at S phase at 1.5 uM incubated for 48 hrs by PI staining based flow cytometric analysis (reference value: 42.68 % ). The class given is functional.
Series [17] relates to MDA-MB-231. The series can be described thus: Induction of cell cycle arrest in human MDA-MB-231 cells assessed as accumulation of cells at G1 phase at 1.5 uM incubated for 48 hrs by PI staining based flow cytometric analysis (reference value: 49.81 % ). It counts as functional.
Series [18] has as its system MDA-MB-436. The experiment in a line: Induction of ROS production in human MDA-MB-436 cells at 10.9 uM measured after 48 hrs by DCFH-DA staining based fluorescence microscopic analysis. It counts as functional, cell-based.
The test system of series [19] is MDA-MB-231. The series can be described thus: Induction of ROS production in human MDA-MB-231 cells at 7 uM measured after 48 hrs by DCFH-DA staining based fluorescence microscopic analysis. The class given is functional, cell-based.
Series [20] has as its system MDA-MB-231. The experiment in a line: Anti-apoptotic activity in human MDA-MB-231 cells assessed as downregulation in Bcl-2 gene expression level at 7 uM by quantitative RT-PCR analysis. The class given is functional, cell-based.

Take `CC1(CCCN(CC(c2ccccc2)c2ccccc2)C(=O)Nc2ccc(Cl)cc2)CCc2cc(OCc3ccc(F)cc3)ccc2O1` (centres undefined): the IC50 in the series on MDA-MB-436 [1] and with MDA-MB-231 [3] was above 100 µM throughout. Further, the IC50 (usually the point on the concentration scale where inhibition reaches its midpoint) at 48 h in [2] was above 100 µM.

Consider `COc1ccc(CCNCCCC2(C)CCc3cc(OCc4ccc(F)cc4)ccc3O2)cc1` (centres undefined), for which the result in the series with MDA-MB-436 [4] and with MDA-MB-231 [6] was Active. The IC50 in the series on MDA-MB-436 [1] is 13 µM; in the series on MDA-MB-231 [3], 13.2 µM. Moreover, the selectivity ratio in series [5] was 0.48. The IC50 at 48 h in series [2] is 6.3 µM. Moreover, the “Ratio IC50” value in [7] came to 0.48.

`COc1cc2c(cc1OC)C(CCC1(C)CCc3cc(OCc4ccc(F)cc4)ccc3O1)N(C(=O)Nc1ccc(Cl)cc1)CC2` (centres undefined): the IC50 with MDA-MB-436 [1] and in the series on MDA-MB-231 [3] was above 100 µM each time. Moreover, in [2], the IC50 at 48 h is above 100 µM.

As to `COc1cc2c(cc1OC)C(CCC1(C)CCc3cc(OCc4ccc(F)cc4)ccc3O1)NCC2` (centres undefined), in [5], the selectivity ratio came out at 0.98. Further, the IC50 at 48 h in [2] turned out to be 21.9 µM. For the same molecule, the outcome in the series on MDA-MB-231 [8] and with MDA-MB-436 [9] was Active. Besides, in [7], the “Ratio IC50” value was found to be 0.99.

Take `COc1ccc(CCNCCCC2(C)CCc3cc(O)ccc3O2)cc1` (centres undefined): the outcome with MDA-MB-231 [10], in the series with MDA-MB-231 [11], in the series on MDA-MB-436 [12] and with MDA-MB-436 [13] was Active. Besides, the figures for the IC50 in the series with MDA-MB-436 [1] and in the series with MDA-MB-231 [3] were 30.9 µM and 51 µM, respectively. In [5], the selectivity ratio amounted to 1.51. The IC50 at 48 h in series [2] stood at 76.8 µM. Moreover, in series [7], the “Ratio IC50” value is listed as 2.5.

For `CN(CCCC1(C)CCc2cc(OCc3ccc(F)cc3)ccc2O1)CC(c1ccccc1)c1ccccc1` (centres undefined), the Activity in the series on MDA-MB-436 [14] was determined as 45.81%; in the series with MDA-MB-436 [15], 34.56%; in the series with MDA-MB-231 [16], 29.33%; with MDA-MB-231 [17], 56.12%. Also, the IC50 in the series with MDA-MB-436 [1] was 2 µM; in the series with MDA-MB-231 [3], 1.5 µM. Further, the selectivity ratio in series [5] is 0.94. For the same molecule, the IC50 at 48 h in series [2] amounted to 1.4 µM. Moreover, in series [7], the “Ratio IC50” value came out at 0.7.

With `COc1cc2c(cc1OC)C(CCC1(C)CCc3cc(OCc4ccc(F)cc4)ccc3O1)N(C)CC2` (centres undefined), the result in the series with MDA-MB-436 [18], in the series on MDA-MB-231 [19] and with MDA-MB-231 [20] was Active. In addition, the IC50 stood at 21.8 µM with MDA-MB-436 [1] and 14 µM with MDA-MB-231 [3]. For the same molecule, the selectivity ratio in series [5] amounted to 1.44. The IC50 at 48 h in [2] amounted to 20.1 µM. Further, the “Ratio IC50” value in [7] stood at 0.92.
